Experiments:
Format in all cases: functional
[1] = test system: IGROV-1; experiment: Growth inhibition of human IGROV1 cells assessed as cell growth at 10^-7 M after 48 hrs by SRB assay; conditions: IGROV-1, 48 h, read-out: Activity
[2] = test system: SNB-19; experiment: Growth inhibition of human SNB19 cells assessed as cell growth at 10^-7 M after 48 hrs by SRB assay; conditions: SNB-19, 48 h, read-out: Activity
[3] = test system: K562; experiment: Growth inhibition of human K562 cells assessed as cell growth at 10^-5 M after 48 hrs by SRB assay; conditions: K562, 48 h, read-out: Activity
[4] = Growth inhibition of human HCC2998 cells assessed as cell growth at 10^-7 M after 48 hrs by SRB assay; conditions: HCC 2998, 48 h, read-out: Activity
[5] = Growth inhibition of human Hs578T cells assessed as cell growth at 10^-4 M after 48 hrs by SRB assay; conditions: Hs-578T, read-out: Activity
[6] = Growth inhibition of human SF295 cells assessed as cell growth at 10^-5 M after 48 hrs by SRB assay; conditions: SF-295, 48 h, read-out: Activity
[7] = Growth inhibition of human UACC62 cells assessed as cell growth at 10^-6 M after 48 hrs by SRB assay; conditions: UACC-62, 48 h, read-out: Activity
[8] = Growth inhibition of human OVCAR5 cells assessed as cell growth at 10^-5 M after 48 hrs by SRB assay; conditions: OVCAR-5, 48 h, read-out: Activity
[9] = test system: DU-145; experiment: Growth inhibition of human DU145 cells assessed as cell growth at 10^-4 M after 48 hrs by SRB assay; conditions: DU-145, 48 h, read-out: Activity
In short: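 Five-dose NCI panel protocol. Each dose (10^-4 to 10^-8 M, 10-fold steps) was given as 48 h continuous exposure, and protein was measured by SRB staining. Percentage growth at each level is [(Ti−Tz)/(C−Tz)]×100, where Tz is time-zero absorbance and C is untreated control.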

[10] = test system: MDA-MB-435; experiment: Growth inhibition of human MDA-MB-435 cells assessed as cell growth at 10^-7 M after 48 hrs by SRB assay; conditions: MDA-MB-435, 48 h, read-out: Activity
[11] = test system: SK-MEL-5; experiment: Growth inhibition of human SK-MEL-5 cells assessed as cell growth at 10^-8 M after 48 hrs by SRB assay; conditions: SK-MEL-5, 48 h, read-out: Activity
[12] = Growth inhibition of human UO31 cells assessed as cell growth at 10^-6 M after 48 hrs by SRB assay; conditions: UO-31, 48 h, read-out: Activity
[13] = test system: CAKI-1; experiment: Cytotoxicity against human CAKI-1 cells after 48 hrs by SRB assay; conditions: CAKI-1, 48 h
In short: (§1)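 NCI 60-cell-line panel of human tumour lines from nine cancer types. Continuous 48 h exposure at five 10-fold dilutions from 10^-4 to 10^-8 M, with 5-FU as positive control. SRB protein stain read spectrophotometrically at time zero, untreated control and each concentration. GI50, TGI and LC50 were derived from the [(Ti−Tz)/(C−Tz)]×100 growth relations, and out-of-range values are given as > or < the tested limits.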

[14] = Growth inhibition of human UACC62 cells assessed as cell growth at 10^-5 M after 48 hrs by SRB assay; conditions: UACC-62, 48 h, read-out: Activity
[15] = Growth inhibition of human SF295 cells assessed as cell growth at 10^-6 M after 48 hrs by SRB assay; conditions: SF-295, 48 h, read-out: Activity
[16] = Growth inhibition of human HOP92 cells assessed as cell growth at 10^-4 M after 48 hrs by SRB assay; conditions: HOP-92, 48 h, read-out: Activity
[17] = Growth inhibition of human NCI-ADR-RES cells assessed as cell growth at 10^-5 M after 48 hrs by SRB assay; conditions: read-out: Activity
[18] = Growth inhibition of human RXF393 cells assessed as cell growth at 10^-4 M after 48 hrs by SRB assay; conditions: RXF 393, 48 h, read-out: Activity
[19] = test system: U-251; experiment: Growth inhibition of human U251 cells assessed as cell growth at 10^-8 M after 48 hrs by SRB assay; conditions: U-251, 48 h, read-out: Activity
[20] = Growth inhibition of human MOLT4 cells assessed as cell growth at 10^-8 M after 48 hrs by SRB assay; conditions: MOLT-4, 48 h, read-out: Activity
[21] = test system: MDA-MB-468; experiment: Growth inhibition of human MDA-MB-468 cells assessed as cell growth at 10^-7 M after 48 hrs by SRB assay; conditions: MDA-MB-468, 48 h, read-out: Activity
[22] = test system: NCI-H23; experiment: Cytotoxicity against human NCI-H23 cells after 48 hrs by SRB assay; conditions: NCI-H23, 48 h; in short: as §1
[23] = test system: HT-29; experiment: Growth inhibition of human HT-29 cells assessed as cell growth at 10^-5 M after 48 hrs by SRB assay; conditions: HT-29, 48 h, read-out: Activity
[24] = test system: K562; experiment: Growth inhibition of human K562 cells assessed as cell growth at 10^-4 M after 48 hrs by SRB assay; conditions: K562, 48 h, read-out: Activity
[25] = test system: MDA-MB-231; experiment: Growth inhibition of human MDA-MB-231 cells assessed as cell growth at 10^-5 M after 48 hrs by SRB assay; conditions: MDA-MB-231, 48 h, read-out: Activity
[26] = Growth inhibition of human OVCAR3 cells assessed as cell growth at 10^-4 M after 48 hrs by SRB assay; conditions: OVCAR-3, 48 h, read-out: Activity
[27] = test system: M14; experiment: Growth inhibition of human M14 cells assessed as cell growth at 10^-8 M after 48 hrs by SRB assay; conditions: M14, 48 h, read-out: Activity
[28] = read-out: LC50 (the source's name)
[29] = read-out: pLC50 (the source's name) (converted)

SMILES: Cc1ccc(-c2nc3ccc(Cl)cc3c(=O)n2/N=C/c2ccccc2)cc1
- growth at 0.1 µM [1]: 78%
- growth at 0.1 µM [2]: 93%
- growth at 10 µM [3]: 72%
- growth at 0.1 µM [4]: 102%
- growth at 100 µM [5]: -9%
- growth at 10 µM [6]: 36%
- growth at 1 µM [7]: 80%
- growth at 10 µM [8]: 74%
- growth at 100 µM [9]: 49%
- growth at 0.1 µM [10]: 86%
- growth at 0.01 µM [11]: 94%
- growth at 1 µM [12]: 60%
- GI50 ([13]; read-out: GI50): 4.82 µM
- CC50 [13, 28]: > 100 µM
- TGI ([13]; read-out: TGI): > 100 µM
- GI50 ([13]; read-out: pGI50 (converted)): 4.79 µM
- CC50 [13, 29]: > 100 µM
- TGI ([13]; read-out: pTGI): > 100 µM
- growth at 10 µM [14]: 62%
- growth at 1 µM [15]: 80%
- growth at 100 µM [16]: 15%
- growth at 10 µM [17]: 48%
- growth at 100 µM [18]: 19%
- growth at 0.01 µM [19]: 99%
- growth at 0.01 µM [20]: 103%
- growth at 0.1 µM [21]: 93%
- GI50 ([22]; read-out: GI50): 100 µM
- CC50 [22, 28]: > 100 µM
- TGI ([22]; read-out: TGI): > 100 µM
- GI50 ([22]; read-out: pGI50 (converted)): > 100 µM
- CC50 [22, 29]: > 100 µM
- TGI ([22]; read-out: pTGI): > 100 µM
- growth at 10 µM [23]: 69%
- growth at 100 µM [24]: 59%
- growth at 10 µM [25]: 33%
- growth at 100 µM [26]: 15%
- growth at 0.01 µM [27]: 95%
